# How the values were obtained:
# D(1A) dopamine receptor = D(1A) dopamine receptor (Rattus norvegicus, UniProt P18901); experiment: Binding affinity against Dopamine receptor D1 in rat striatum using [3H]-SCH- 23390 as the radioligand.; format: tissue-based
# Procedure, shortened: (§1)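 Binding by the Jackson et al. method. 5-HT1A used [3H]OH-DPAT on rat hippocampus. α1 used [3H]prazosin, α2 [3H]RX821002 and β [3H]dihydroalprenolol, all on rat cortex. D1 used [3H]SCH-23390 on rat striatum. D2 used [3H]raclopride on LtkhD2A cell membranes.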
# [1] = biological target: T1, 5-hydroxytryptamine receptor 2C (Rattus norvegicus, UniProt P08909); experiment: Binding affinity against 5-hydroxytryptamine 2C receptor from rat cortex using [3H]mesulergine as the radioligand.; format: tissue-based
# T1 sequence (P08909 whole entry): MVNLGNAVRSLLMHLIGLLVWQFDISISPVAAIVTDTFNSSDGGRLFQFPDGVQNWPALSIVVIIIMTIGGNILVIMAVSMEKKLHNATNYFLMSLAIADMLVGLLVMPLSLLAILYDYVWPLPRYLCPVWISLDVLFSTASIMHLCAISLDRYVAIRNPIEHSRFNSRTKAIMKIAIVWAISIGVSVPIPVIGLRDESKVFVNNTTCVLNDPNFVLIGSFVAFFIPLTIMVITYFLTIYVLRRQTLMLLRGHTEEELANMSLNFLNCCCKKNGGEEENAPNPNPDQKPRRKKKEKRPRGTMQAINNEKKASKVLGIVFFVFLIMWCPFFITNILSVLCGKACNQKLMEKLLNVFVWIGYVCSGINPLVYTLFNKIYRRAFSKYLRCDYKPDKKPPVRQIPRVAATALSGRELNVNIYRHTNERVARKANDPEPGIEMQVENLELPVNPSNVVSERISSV
# Procedure, shortened: (§2)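 Binding by the Johansson et al. method. 5-HT2A used [3H]ketanserin and 5-HT2C used [3H]mesulergine, both on rat cortex. 5-HT6 and 5-HT7 used [3H]-5-HT on CHO cell membranes expressing the rat receptors.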
# D(2) dopamine receptor = D(2) dopamine receptor (Homo sapiens, UniProt P14416); experiment: Binding affinity against Dopamine receptor D2 from cell LtkhD2A membranes using [3H]raclopride as the radioligand.; procedure, shortened: as §1
# Chain of D(2) dopamine receptor (P14416 whole entry): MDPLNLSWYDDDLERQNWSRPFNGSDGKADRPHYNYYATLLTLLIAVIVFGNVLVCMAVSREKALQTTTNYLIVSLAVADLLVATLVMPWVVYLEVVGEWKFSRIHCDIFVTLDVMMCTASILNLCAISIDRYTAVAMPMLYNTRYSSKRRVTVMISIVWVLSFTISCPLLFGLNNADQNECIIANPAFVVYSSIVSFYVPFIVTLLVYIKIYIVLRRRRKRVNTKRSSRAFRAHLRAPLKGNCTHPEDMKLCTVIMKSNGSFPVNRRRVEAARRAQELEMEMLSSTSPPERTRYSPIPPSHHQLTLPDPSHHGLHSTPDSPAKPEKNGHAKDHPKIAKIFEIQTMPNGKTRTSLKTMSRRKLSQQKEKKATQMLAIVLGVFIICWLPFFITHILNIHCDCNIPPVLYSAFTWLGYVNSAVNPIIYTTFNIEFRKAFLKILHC
# [2] = biological target: 5-HT1B & 5-HT1D (Bos taurus); experiment: Binding affinity against 5-hydroxytryptamine 1B receptor - 5-hydroxytryptamine 1D receptor using [3H]5-HT as the radioligand.
# [3] = biological target: 5-hydroxytryptamine receptor 2A (Rattus norvegicus, UniProt P14842); experiment: Binding affinity against 5-hydroxytryptamine 2A receptor from rat cortex using [3H]ketanserin as the radioligand.; procedure, shortened: as §2
# Chain of 5-hydroxytryptamine receptor 2A (P14842 whole entry): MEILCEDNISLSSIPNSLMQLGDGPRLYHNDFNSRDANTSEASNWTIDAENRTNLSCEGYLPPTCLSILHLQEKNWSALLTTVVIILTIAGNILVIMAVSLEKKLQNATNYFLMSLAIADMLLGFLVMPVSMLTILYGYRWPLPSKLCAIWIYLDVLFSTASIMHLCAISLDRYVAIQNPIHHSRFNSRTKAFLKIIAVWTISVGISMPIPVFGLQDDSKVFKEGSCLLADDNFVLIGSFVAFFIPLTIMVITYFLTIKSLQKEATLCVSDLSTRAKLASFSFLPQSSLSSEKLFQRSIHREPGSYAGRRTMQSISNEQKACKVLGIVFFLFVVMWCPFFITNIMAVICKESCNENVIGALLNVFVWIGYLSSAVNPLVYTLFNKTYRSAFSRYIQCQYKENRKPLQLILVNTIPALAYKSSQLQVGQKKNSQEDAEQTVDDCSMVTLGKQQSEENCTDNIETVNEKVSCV
# Adrenergic receptor beta = Adrenergic receptor beta (Rattus norvegicus, UniProt P18090+P10608+P26255); experiment: Binding affinity against Beta adrenergic receptor in rat cortex using [3H]dihydroalprenolol as the radioligand.; procedure, shortened: as §1
# [4] = biological target: 5-hydroxytryptamine receptor 1B (Rattus norvegicus, UniProt P28564); experiment: Binding affinity against 5-hydroxytryptamine 1B receptor in membranes of Rat cerebral cortex; format: tissue-based
# Chain of 5-hydroxytryptamine receptor 1B (P28564 whole entry): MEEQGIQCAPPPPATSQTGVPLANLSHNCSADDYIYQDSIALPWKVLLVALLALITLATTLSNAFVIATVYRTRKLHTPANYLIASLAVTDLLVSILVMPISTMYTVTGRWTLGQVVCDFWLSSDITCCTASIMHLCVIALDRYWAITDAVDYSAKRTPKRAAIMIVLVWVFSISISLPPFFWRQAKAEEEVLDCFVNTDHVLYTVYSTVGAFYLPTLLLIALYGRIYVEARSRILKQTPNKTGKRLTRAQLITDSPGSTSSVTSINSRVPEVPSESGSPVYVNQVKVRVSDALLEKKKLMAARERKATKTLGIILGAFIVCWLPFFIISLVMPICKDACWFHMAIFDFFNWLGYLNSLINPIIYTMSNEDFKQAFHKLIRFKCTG
# Procedure, shortened: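 Rat cerebral cortical membranes labelled with [125I]iodocyanopindolol in the presence of 60 μM isoproterenol to block β-adrenoceptor binding. Nonspecific binding was defined with 10 μM 5-HT.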
# [5] = biological target: T2, Adrenergic receptor alpha-2 (Rattus norvegicus, UniProt P22086+P19328+P22909); experiment: Binding affinity against Alpha-2 adrenergic receptor in rat cortex using [3H]RX-821002 as the radioligand.; format: tissue-based, Brain; procedure, shortened: as §1
# T2 sequence (P22086 whole entry): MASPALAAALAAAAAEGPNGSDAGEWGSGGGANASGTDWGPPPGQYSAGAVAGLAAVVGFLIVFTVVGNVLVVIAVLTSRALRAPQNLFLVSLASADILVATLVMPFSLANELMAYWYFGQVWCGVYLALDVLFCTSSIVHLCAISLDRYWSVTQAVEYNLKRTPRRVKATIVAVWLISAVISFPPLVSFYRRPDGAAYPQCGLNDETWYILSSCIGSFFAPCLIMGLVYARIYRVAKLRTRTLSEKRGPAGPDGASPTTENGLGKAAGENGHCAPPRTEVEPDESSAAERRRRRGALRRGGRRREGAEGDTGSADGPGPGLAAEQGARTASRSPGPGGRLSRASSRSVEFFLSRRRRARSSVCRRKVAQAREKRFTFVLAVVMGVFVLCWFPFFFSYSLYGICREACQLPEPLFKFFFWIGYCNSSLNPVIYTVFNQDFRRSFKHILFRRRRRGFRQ
# T2 sequence (P19328 whole entry): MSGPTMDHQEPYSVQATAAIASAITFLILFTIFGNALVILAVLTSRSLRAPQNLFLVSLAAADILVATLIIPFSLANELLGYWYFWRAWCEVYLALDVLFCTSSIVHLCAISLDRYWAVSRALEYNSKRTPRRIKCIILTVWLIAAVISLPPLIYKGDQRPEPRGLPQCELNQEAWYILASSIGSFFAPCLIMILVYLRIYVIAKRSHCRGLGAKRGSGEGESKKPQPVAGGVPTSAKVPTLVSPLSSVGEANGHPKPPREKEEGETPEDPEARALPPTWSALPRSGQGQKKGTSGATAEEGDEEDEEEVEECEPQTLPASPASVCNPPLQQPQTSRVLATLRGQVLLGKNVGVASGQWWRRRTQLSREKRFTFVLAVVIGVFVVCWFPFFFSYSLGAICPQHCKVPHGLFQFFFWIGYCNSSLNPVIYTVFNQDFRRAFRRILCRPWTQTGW
# T2 sequence (P22909 whole entry): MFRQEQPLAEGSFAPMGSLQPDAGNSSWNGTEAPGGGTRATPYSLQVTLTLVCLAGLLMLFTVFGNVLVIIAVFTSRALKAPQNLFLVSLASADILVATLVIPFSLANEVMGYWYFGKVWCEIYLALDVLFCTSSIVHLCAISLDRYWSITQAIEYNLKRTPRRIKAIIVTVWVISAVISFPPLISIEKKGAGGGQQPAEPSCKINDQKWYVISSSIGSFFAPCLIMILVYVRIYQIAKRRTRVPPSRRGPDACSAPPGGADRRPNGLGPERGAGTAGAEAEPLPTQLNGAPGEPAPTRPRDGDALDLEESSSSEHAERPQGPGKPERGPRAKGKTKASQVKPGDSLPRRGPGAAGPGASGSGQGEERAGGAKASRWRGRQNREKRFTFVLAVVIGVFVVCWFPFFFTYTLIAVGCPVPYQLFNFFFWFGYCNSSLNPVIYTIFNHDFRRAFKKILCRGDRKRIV
# Chain of D(1A) dopamine receptor (P18901 whole entry): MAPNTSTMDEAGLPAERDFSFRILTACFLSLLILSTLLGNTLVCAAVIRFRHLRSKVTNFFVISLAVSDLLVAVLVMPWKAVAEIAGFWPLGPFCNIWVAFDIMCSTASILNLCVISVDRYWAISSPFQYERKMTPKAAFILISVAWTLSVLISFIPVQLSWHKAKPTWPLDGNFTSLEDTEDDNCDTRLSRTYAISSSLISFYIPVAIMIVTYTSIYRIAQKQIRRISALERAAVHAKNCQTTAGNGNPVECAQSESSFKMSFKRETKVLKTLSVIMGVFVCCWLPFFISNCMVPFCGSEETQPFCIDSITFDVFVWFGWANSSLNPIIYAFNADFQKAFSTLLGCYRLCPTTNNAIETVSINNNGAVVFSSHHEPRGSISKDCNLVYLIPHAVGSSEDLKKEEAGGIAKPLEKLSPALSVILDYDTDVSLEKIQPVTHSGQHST
SMILES,Ki (D(1A) dopamine receptor) [µM],Ki [1] [µM],Ki (D(2) dopamine receptor) [µM],Ki [2] [µM],Ki [3] [µM],Ki (Adrenergic receptor beta) [µM],Ki [4] [µM],Ki [5] [µM]
C1=C(CN2CCOCC2)COc2c1cccc2OC[C@H]1CNCCO1.CS(=O)(=O)O,> 10,> 10,> 10,0.63,> 10,> 10,0.047,> 10
C1=C(CN2CCOCC2)COc2c1cccc2OC[C@@H]1CNCCO1.Cl,> 10,> 10,> 10,> 10,> 10,10,0.275,> 10

# — ChEMBL document CHEMBL1131235, “(R)-(+)-2-[[[3-(Morpholinomethyl)-2H-chromen-8-yl]oxy]methyl] morpholine methanesulfonate: a new selective rat 5-hydroxytryptamine1B receptor antagonist” (J Med Chem, 1998)
